Results as given in ChEMBL document CHEMBL1151781, “Selectivity of inhibitors of endocannabinoid biosynthesis evaluated by activity-based protein profiling” (Bioorg Med Chem Lett, 2008).
Activity calls are given as the source filed them. No cut-off for these calls is given here.

Key:
[1] = molecular target: Acetylcholinesterase (Mus musculus) (UniProt P21836); assay: Inhibition of AChE in mouse brain by LC-MS analysis; format: tissue-based
[2] = molecular target: Diacylglycerol lipase-beta (Homo sapiens, UniProt Q8NCG7); assay: Inhibition of human recombinant DAGLbeta overexpressed in african green monkey COS7 cells; format: cell-based, COS-7
Sequence of Diacylglycerol lipase-beta (Q8NCG7 whole entry): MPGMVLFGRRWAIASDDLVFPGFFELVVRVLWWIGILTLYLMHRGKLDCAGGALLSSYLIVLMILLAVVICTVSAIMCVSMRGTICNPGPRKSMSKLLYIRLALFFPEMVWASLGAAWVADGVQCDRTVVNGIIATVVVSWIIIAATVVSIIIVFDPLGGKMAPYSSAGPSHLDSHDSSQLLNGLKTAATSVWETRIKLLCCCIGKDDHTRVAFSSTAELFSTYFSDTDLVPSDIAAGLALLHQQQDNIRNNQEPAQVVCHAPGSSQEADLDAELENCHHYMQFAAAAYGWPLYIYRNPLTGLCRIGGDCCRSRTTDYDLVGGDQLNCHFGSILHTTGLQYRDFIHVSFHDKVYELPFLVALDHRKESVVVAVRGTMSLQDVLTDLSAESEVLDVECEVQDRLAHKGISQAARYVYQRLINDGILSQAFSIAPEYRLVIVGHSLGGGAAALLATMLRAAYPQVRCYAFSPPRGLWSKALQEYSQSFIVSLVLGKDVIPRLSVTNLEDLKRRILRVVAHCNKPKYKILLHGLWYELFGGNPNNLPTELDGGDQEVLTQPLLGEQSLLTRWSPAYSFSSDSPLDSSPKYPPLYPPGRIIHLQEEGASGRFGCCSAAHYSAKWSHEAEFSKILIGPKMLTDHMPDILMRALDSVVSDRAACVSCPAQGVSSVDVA

[3] = molecular target: Diacylglycerol lipase-alpha (Homo sapiens, UniProt Q9Y4D2); assay: Inhibition of human recombinant DAGLalpha overexpressed in african green monkey COS7 cells; format: cell-based, COS-7
Sequence of Diacylglycerol lipase-alpha (Q9Y4D2 whole entry): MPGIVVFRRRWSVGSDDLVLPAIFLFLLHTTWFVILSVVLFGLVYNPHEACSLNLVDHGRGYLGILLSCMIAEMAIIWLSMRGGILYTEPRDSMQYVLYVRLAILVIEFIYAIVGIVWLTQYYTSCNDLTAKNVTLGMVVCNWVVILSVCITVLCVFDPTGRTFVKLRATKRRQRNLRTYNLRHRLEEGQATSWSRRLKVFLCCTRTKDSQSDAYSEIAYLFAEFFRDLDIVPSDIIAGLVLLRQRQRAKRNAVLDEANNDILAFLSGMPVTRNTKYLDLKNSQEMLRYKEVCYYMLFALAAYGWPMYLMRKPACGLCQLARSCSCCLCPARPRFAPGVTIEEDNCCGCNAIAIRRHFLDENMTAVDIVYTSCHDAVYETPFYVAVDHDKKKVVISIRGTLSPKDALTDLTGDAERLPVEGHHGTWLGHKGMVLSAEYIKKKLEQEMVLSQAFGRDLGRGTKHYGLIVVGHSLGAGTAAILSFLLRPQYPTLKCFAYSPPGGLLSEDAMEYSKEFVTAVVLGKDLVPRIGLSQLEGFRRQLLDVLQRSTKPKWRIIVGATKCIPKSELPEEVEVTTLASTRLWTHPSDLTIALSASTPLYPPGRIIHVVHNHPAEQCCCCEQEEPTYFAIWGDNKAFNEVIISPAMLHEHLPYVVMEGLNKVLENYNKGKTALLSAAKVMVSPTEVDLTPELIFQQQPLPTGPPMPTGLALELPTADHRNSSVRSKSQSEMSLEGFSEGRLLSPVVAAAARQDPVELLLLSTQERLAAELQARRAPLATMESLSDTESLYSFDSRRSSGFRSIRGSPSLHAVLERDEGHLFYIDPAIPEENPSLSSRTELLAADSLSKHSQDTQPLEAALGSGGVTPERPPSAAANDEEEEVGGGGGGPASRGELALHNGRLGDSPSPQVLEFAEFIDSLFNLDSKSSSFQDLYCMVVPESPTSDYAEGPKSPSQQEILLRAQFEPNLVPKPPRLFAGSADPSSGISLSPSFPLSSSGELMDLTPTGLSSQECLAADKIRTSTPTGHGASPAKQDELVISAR

[4] = molecular target: T1, Fatty-acid amide hydrolase 1 (Mus musculus) (UniProt O08914); assay: Inhibition of FAAH in mouse brain assessed as reduction in spectral count at 50 uM treated for 30 mins by ABPP-MudPIT assay relative to control; format: tissue-based
T1 sequence (whole entry): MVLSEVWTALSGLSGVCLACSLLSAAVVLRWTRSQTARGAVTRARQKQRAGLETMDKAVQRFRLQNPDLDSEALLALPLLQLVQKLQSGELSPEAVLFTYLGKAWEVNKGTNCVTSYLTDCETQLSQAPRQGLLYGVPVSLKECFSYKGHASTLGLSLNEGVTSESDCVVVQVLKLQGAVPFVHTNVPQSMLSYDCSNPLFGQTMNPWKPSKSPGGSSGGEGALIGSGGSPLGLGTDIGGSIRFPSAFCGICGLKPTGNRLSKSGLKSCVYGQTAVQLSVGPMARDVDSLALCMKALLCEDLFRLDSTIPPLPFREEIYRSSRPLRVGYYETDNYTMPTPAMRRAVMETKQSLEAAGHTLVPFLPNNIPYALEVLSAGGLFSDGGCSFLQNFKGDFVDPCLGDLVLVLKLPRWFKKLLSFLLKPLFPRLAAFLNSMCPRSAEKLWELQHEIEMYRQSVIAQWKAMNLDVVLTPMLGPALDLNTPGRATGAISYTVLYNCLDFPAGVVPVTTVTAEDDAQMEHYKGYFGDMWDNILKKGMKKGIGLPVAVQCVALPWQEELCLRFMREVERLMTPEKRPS
Outline: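 Mouse brain proteome was treated with inhibitor at the stated single concentration, or DMSO as control, for 30 min. FP-biotin (5 μM) was then added for 120 min, followed by avidin enrichment and LC-MS (ABPP-MudPIT). Runs were in triplicate. Only hydrolases with >15 average spectral counts in control were quantified. Blockade is the percent reduction in average spectral counts versus DMSO; >60% defined a target.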

[5] = molecular target: T2, Phosphatidylserine lipase ABHD16A (Mus musculus) (UniProt Q9Z1Q2); conditions: Brain, 5 uM
T2 sequence (whole entry): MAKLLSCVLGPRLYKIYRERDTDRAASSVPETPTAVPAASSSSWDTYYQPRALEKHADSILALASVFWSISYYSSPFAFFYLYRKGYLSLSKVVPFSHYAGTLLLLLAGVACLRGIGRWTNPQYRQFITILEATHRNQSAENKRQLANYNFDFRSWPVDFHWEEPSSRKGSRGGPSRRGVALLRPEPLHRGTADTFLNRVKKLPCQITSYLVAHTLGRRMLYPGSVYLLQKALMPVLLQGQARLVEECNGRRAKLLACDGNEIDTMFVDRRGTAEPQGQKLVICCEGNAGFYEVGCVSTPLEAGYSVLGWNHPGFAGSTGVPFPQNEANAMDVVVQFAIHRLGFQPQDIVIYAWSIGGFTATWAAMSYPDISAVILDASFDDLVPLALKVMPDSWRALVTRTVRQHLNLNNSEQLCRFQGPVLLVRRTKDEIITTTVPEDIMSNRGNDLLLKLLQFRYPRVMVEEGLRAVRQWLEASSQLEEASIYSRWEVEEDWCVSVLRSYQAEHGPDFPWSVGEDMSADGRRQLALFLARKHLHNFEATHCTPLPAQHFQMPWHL

Sequence of Acetylcholinesterase (Mus musculus) (P21836 whole entry): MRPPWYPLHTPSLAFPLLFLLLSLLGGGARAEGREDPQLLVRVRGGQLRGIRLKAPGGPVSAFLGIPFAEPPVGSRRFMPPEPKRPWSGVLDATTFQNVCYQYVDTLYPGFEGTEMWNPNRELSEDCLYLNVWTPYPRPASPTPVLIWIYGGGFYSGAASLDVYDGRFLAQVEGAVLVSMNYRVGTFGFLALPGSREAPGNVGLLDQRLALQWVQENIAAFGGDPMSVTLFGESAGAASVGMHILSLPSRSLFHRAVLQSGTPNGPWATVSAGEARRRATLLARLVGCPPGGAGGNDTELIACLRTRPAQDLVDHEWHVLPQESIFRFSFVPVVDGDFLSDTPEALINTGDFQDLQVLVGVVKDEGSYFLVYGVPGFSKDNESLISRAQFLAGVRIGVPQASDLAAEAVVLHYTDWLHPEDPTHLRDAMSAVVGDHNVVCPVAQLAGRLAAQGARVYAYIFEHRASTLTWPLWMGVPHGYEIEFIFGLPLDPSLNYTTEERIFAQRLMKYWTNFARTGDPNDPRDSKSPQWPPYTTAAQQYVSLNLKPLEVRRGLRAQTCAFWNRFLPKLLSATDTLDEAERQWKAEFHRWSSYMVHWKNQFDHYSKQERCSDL

| SMILES | Activity [1] | IC50 [2] [nM] | IC50 [3] [nM] | inhibition [4] [%] | inhibition [5] [%] |
| --- | --- | --- | --- | --- | --- |
| O=C(NCCCCCCNC(=O)ON=C1CCCCC1)ON=C1CCCCC1 | Active | 60 | 60 | > 60 | – |
| CCCCCCCCCCC[C@@H](C[C@@H]1OC(=O)[C@H]1CCCCCC)OC(=O)[C@H](CC(C)C)NC=O [ORLISTAT] | – | – | – | – | > 60 |
